Assay outcomes as filed in PubChem.
MPTP block: blocks calcium-induced mitochondrial swelling | isolated mouse mitochondria, Ca2+ swelling absorbance, 30 min | inhibition, % at 10 µM | actives 1.4% (n = 360,000);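 active means inhibition of 50% or more, scaled per plate between neutral and stimulator controls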;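 further: 0% = DMSO wells given calcium and 100% = 1 mM EGTA wells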
SENP1 inh: inhibitors of human SENP1 SUMO protease catalytic domain; Q9P0U3; recombinant SENP1 catalytic domain, CyPet-SUMO1-YPet FRET cleavage; inhibition, % at 10 µM; actives 0.21% (n = 360,000);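 active means inhibition at least 30% at 10 µM, raw YFP signal under a set limit, fluorescence ratio 0.5 to 1.5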;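 further: 0% = enzyme with DMSO and 100% = no enzyme wells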
Target sequence (Q9P0U3 419-644 limits assumed): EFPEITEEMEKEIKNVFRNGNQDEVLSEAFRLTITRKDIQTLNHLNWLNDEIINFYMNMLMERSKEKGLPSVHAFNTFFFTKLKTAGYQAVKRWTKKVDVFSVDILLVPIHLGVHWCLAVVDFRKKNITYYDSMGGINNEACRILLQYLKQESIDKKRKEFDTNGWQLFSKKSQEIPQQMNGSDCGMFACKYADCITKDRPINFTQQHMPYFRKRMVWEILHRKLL
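material = recombinant human SENP1 catalytic domain, His6-tagged | quantity = 20 pM enzyme | reagent = 25 nM SUMO1 FRET substrate | compound dosing = 10 µM single point, 0.5% DMSO | timing = 50 min enzyme reaction, room temperature, light-protected | detection = FRET, CFP and YFP emission | control set = no-enzyme low, enzyme-DMSO high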
NR3A LBD binder: NR3A (human) ligand-binding domain modulation. NR3A LBD differential scanning fluorimetry, Tm shift; 0% = protein alone, 100% = glycine-bound protein. Tm shift relative to glycine control, % at 25 µM. actives 2.5% (n = 340,000);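 active means melting temperature shift of at least 10% of the positive control shift, at one fixed dose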
EBI2 block: blocks human EBI2 receptor beta-arrestin signaling; EBI2 beta-arrestin recruitment, luminescence, 7a,25-OHC stimulated; inhibition, % at 5 µM; actives 0.81% (n = 360,000); AID 651636; in the data active means inhibition above about 38%;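 further: enzyme fragment complementation signal reports receptor beta-arrestin coupling in cells; 0% = agonist plus DMSO wells and 100% = wells without agonist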
Target sequence (P32249 whole entry, looked up, the tested form may be a part): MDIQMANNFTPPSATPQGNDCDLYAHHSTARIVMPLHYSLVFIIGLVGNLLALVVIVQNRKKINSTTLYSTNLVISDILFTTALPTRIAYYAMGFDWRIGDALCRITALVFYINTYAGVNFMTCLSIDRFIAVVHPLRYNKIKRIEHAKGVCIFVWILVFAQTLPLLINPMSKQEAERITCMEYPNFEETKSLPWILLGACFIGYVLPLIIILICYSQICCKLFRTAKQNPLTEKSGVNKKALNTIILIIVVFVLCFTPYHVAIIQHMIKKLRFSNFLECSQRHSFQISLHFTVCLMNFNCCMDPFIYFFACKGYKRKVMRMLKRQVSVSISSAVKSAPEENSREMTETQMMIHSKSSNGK
Rh123 counter: mitochondrial membrane potential, counter-screen; isolated mitochondria, Rhodamine 123 fluorescence; shares compounds with MPTP block; inhibition, % at 10 µM; actives 78% (n = 5,000); in the data active means inhibition above about 22%;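 further: 0% = DMSO vehicle and 100% = positive control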
MPTP swell DR: dose response confirmation of mitochondrial permeability transition pore inhibitors | shares compounds with MPTP block | isolated mitochondria swelling, absorbance | IC50, µM | actives 58% (n = 780) | AID 651561; in the data active means IC50 below about 20 µM
MPTP cs DR: MPTP inhibitor counter-screen activity, dose response; shares compounds with MPTP block; isolated mitochondria counterscreen, fluorescence read-out; IC50, µM; actives 49% (n = 780); AID 651564; in the data active means IC50 below about 80 µM
SENP1 conf: confirmation of human SENP1 SUMO protease inhibitors; shares compounds with SENP1 inh; recombinant SENP1, CyPet-SUMO1-YPet FRET cleavage; inhibition, % at 10 µM; actives 34% (n = 520); in the data active means inhibition mostly above about 35%, no sharp cut-off; inactive means mostly below about 32%;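 further: 0% = enzyme with DMSO and 100% = no enzyme control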
SENP1 kin conf: SENP1 (human) inhibition, kinetic confirmation. inhibition, % at 10 µM. recombinant SENP1, CyPet-SUMO1-YPet FRET kinetic cleavage. AID 651690. shares compounds with SENP1 inh. actives 26% (n = 520); in the data active means inhibition mostly above about 32%, no sharp cut-off; inactive means mostly below about 29%;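 further: 0% = DMSO with enzyme and 100% = no enzyme substrate only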
EBI2 antag conf: EBI2 (human) antagonism, single concentration confirmation; shares compounds with EBI2 block; EBI2 beta-arrestin luminescence, 7a,25-OHC antagonism; inhibition, % at 5 µM; actives 29% (n = 2,400);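 active means inhibition of at least 50%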
EBI2 ag: activates EBI2, counter-screen for EBI2 antagonists. EBI2-expressing cells, agonist mode, luminescence, 60 min; 0% vehicle, 100% 7α,25-dihydroxycholesterol control. shares compounds with EBI2 block. activation, % at 5 µM. AID 652000. 2,400 tested, under 10 active;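 active means activation of at least 50%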
bGal cs: beta-galactosidase inhibition counter-screen | shares compounds with EBI2 block | purified beta-galactosidase, luminescent Galacton Star, 15 min | inhibition, % at 5 µM | actives 1% (n = 2,400) | AID 652176;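 active means replicate-average signal at least 3 plate SD below neutral wells, shown as high inhibition, flagging enzyme-inhibiting false positives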;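 further: 0% = DMSO wells with enzyme and 100% = wells lacking enzyme; higher means stronger loss of beta-gal luminescence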
* marks the source's active call; other numbers are inactive results; · = no result shown. Shown are actives, neighbours in structure and some others; about 4.4% of the full set was active somewhere.

SMILES | MPTP block | SENP1 inh | NR3A LBD binder | EBI2 block | EBI2 antag conf | EBI2 ag | bGal cs | others
COc1cc(CN2CCN(C(=O)COc3ccccc3)CC2)cc(OC)c1OC | 4 | -4 | 2 | 4 | · | · | ·
Nc1cccc2c1Cc1cc([N+](=O)[O-])ccc1-2 | 1 | 73* | -8 | -21 | · | · | · | SENP1 conf=0;SENP1 kin conf=0
COc1ccc(OCC(=O)N2CCN(C/C=C/c3ccccc3)CC2)cc1 | 0 | 2 | -3 | 93* | 77* | 0 | -8
Cc1ncc(CNC(=O)N(CCCl)N=O)c(N)n1 | -3 | 0 | 3 | 6 | · | · | ·
O=C(Nc1ccc(Cl)cc1)N1CC2CC(C1)c1cccc(=O)n1C2 (stereo not drawn) | 60* | 3 | 11* | -2 | · | · | · | Rh123 counter=103*
C=C1[C@@H](OC(C)=O)[C@]23C[C@@H]1[C@@H](OC(C)=O)CC2[C@]12C4C[C@H]3[C@H]1N(CC)C[C@]4(C)CC[C@@H]2O (stereo partly drawn) | 1 | -18 | 0 | 7 | · | · | ·
O=C(Nc1ccccc1Cl)OC1CN2CCC1CC2 (stereo not drawn) | 0 | 1 | 2 | 5 | · | · | ·
CC(C)(C)OC(=O)c1c(N)n(Cc2ccco2)c2nc3ccccc3nc12 | 1 | -24 | -4 | 18 | · | · | ·
Nc1c(C(=O)OCc2ccccc2)c2nc3ccccc3nc2n1Cc1cccs1 | 21 | -37 | 14* | 50* | 12 | -1 | -11
CC(=O)N1Cc2cnnn2-c2ccccc2C1(C)C#N (stereo not drawn) | 0 | 0 | 0 | 2 | · | · | ·
O=c1c(C=NCCN2CCNCC2)c(O)n(C2CCCCC2)c(=O)n1C1CCCCC1 | 2 | -6 | -2 | 7 | · | · | ·
CSc1ccc(CN2CCN(C(=O)COc3ccc(C)cc3)CC2)cc1 | 0 | 3 | -3 | 92* | 71* | 2 | -4
CC(=O)c1c(C)[nH]c(C(=O)N2CCC3(CC2)OCCO3)c1C | -2 | 3 | 3 | -1 | · | · | ·
CCCCc1ccc(NC2=NCCCS2)cc1 | 2 | -1 | -3 | 0 | · | · | ·
CC(=O)O[C@@H]1/C=C/[C@](C)(O)C[C@@H](C)C/C=C/[C@H]2[C@@H]3O[C@]3(C)[C@@H](C)[C@H]3[C@H](Cc4ccccc4)NC(=O)[C@@]312 | 0 | 0 | -2 | -26 | · | · | ·
S=P(NCCNP(=S)(N1CC1)N1CC1)(N1CC1)N1CC1 | 0 | 1 | 2 | 1 | · | · | ·
c1ccc2c(N3CCNCC3)cccc2c1 | 70* | -2 | 0 | 1 | · | · | · | Rh123 counter=-5;MPTP swell DR=19*;MPTP cs DR=>80
O=c1c(C=NCc2cccs2)c(O)n(C2CCCCC2)c(=O)n1C1CCCCC1 | 1 | 2 | -4 | 44* | 2 | -1 | -10
CCOC(=O)C1(CCOc2ccccc2)CCN(Cc2ccc(C)s2)CC1 | 65* | 1 | -2 | 10 | · | · | · | Rh123 counter=82*
CC12CCC3C(CC=C4CC(O)CCC43C)C1C/C(=C\c1cccc(F)c1)C2=O (stereo not drawn) | 0 | 0 | 5 | 46* | 5 | 0 | -8
O=C(COc1ccccc1)N1CCN(C2CCCC2)CC1 | -2 | -1 | 0 | 25 | · | · | ·
CCOC(=O)[C@]12Cc3cc(OC)ccc3[C@H]1N(C)C(=O)c1ccccc12 | 0 | 1 | · | 6 | · | · | ·
COC(=O)C1=C(c2cc3ccccc3o2)C[C@@H]2CC[C@H]1N2C(=O)N1CCC(O)CC1 | 0 | 2 | 5 | 2 | · | · | ·
COc1ccc(OCC(=O)N2CCN(C3CCC(c4ccccc4)CC3)CC2)cc1 (stereo not drawn) | 4 | 1 | -1 | 85* | 63* | 0 | -11
Cc1nc2ccccc2c(=O)n1-c1ccc(Cl)cc1[N+](=O)[O-] | 0 | 1 | 1 | 3 | · | · | ·
SMILES | MPTP block | SENP1 inh | NR3A LBD binder | EBI2 block | EBI2 antag conf | EBI2 ag | bGal cs | others
CC(C)(C)C(=O)c1cn(Cc2ccccc2)c2ccccc12 | -1 | 1 | 0 | 15 | · | · | ·
Cc1cccc(CCNCc2cc3cc(C)cc(C)c3[nH]c2=O)c1 | -2 | -7 | 2 | -6 | · | · | ·
COC(=O)C1=C(c2c(C)noc2C)C[C@@H]2CC[C@H]1N2C(=O)N1CCC(O)(c2ccc(Cl)cc2)CC1 | -2 | 0 | -1 | 42* | 26 | -1 | -18
Cc1cccc(CCNCc2cc3cccc(C)c3[nH]c2=O)c1 | 67* | -3 | -1 | -2 | · | · | · | Rh123 counter=44*
O=C(COc1ccc2ccccc2c1)N1CCN(C2CCN(Cc3ccccc3)CC2)CC1 | 1 | 2 | -1 | 43 | · | · | ·
CCOC(=O)[C@]12Cc3cc(OC)ccc3[C@H]1N(C1CCCCC1)C(=O)c1ccccc12 | -2 | 1 | · | 64* | 21 | 1 | -15
COC(=O)C1=C(c2ccc(Cl)c(C(F)(F)F)c2)C[C@@H]2CC[C@H]1N2C(=O)NCCOc1ccc(OC)cc1 | -1 | 0 | -15 | 44* | 24 | -2 | -3
CN1CCN(C(=O)COc2ccc3ccccc3c2)CC1 | 0 | -2 | -1 | 53* | 31 | -1 | -7
Cc1cc(/C=C2\C(=O)NC(=O)N(C)C2=O)c(C)n1-c1ccc2c(c1)OCO2 | 5 | 35* | 1 | -3 | · | · | · | SENP1 conf=-21;SENP1 kin conf=19
COc1ccc(N=Nc2c(O)[nH]c(=S)[nH]c2=O)cc1 | 0 | 48* | 1 | 2 | · | · | · | SENP1 conf=43*;SENP1 kin conf=29
COC(=O)C1=C(c2ccc(OCc3ccccc3)cc2)C[C@@H]2CC[C@H]1N2C(=O)NCc1ccccc1C(F)(F)F | 1 | 2 | · | 63* | 23 | -1 | 7
O=C(COc1ccccc1)c1cn(Cc2ccccc2)c2ccccc12 | 3 | 19 | -3 | 46* | 26 | -1 | -14
Cc1cccc(OCC(=O)N2CCN(Cc3ccc4c(c3)OCO4)CC2)c1 | -3 | 1 | -3 | 26 | · | · | ·
O=C(Nc1cccc(Cl)c1)OC1CN2CCC1CC2 (stereo not drawn) | 92* | 0 | 42* | 8 | · | · | · | Rh123 counter=88*
O=C(Nc1ccc(Cl)cc1)OC1CN2CCC1CC2 (stereo not drawn) | 78* | 3 | 8 | -4 | · | · | · | Rh123 counter=93*
